Reference: ChEMBL document CHEMBL1141491, “Design, synthesis, and evaluation of novel ethambutol analogues” (2008)
Converted amounts (≈) assume the structure as drawn.

System: Mycobacterium tuberculosis
Assay: Antituberculosis activity against Mycobacterium tuberculosis H37Rv by microbroth dilution method
Format: functional
Outline: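 M. tuberculosis H37Rv grown in Middlebrook 7H9 with 10% ADC to OD600 0.4–0.6, then diluted in 7H9 to OD600 0.01. This inoculum was added to 2-fold serial dilutions of compound and incubated 37 °C for 7 days. MIC90 was read visually as the concentration inhibiting 90% of growth.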

SMILES | MIC90 [µg/mL]
CC(C)(CO)NCCNC(C)(C)CO.Cl.Cl | 6.25
CC[C@@H](CO)NCCN[C@H](CO)c1ccccc1.Cl.Cl | 50
CC[C@@H](CO)NCCNC(C)(C)CO.Cl.Cl | 1.6
C=CC[C@@H](CO)NCCN[C@@H](CC)CO.Cl.Cl | 25
Br.Br.CC[C@@H](CO)NCCN[C@@H](CC)CO [ETHAMBUTOL HYDROBROMIDE] | 0.8
CC[C@@H](CO)NCCN[C@@](C)(CC)CO | 3.12 (≈ 14.3 µM)
CC[C@@H](CO)NCCNC(CO)CO.Cl.Cl | 3.12
CC[C@@H](CO)NCCNC1(CO)CCCC1.Cl.Cl | 1.6
Cl.Cl.OCC1(NCCNC2(CO)CCCC2)CCCC1 | 3.12
C=CC[C@@](C)(CO)NCCN[C@@H](CC)CO.Cl.Cl | 6.25
